For assay [1], the system named is Escherichia coli. Put plainly: Antibacterial activity against quinolone resistance Escherichia coli isolate ELZ4251 harboring gyrA/parC mutant by CLSI M100-S17 protocol based method. It counts as functional.
Assay [2] relates to Klebsiella pneumoniae. Nature of the assay: Antibacterial activity against wild type Klebsiella pneumoniae ATCC 35657 by CLSI M100-S17 protocol based method. The class given is functional.
The subject of assay [3] is Acinetobacter baumannii. Nature of the assay: Antibacterial activity against fluoroquinolone resistant Acinetobacter baumannii isolate MMX2240 by CLSI M100-S17 protocol based method. The class given is functional.
Assay [4] relates to Acinetobacter baumannii. Put plainly: Antibacterial activity against wild type Acinetobacter baumannii ATCC BAA-747 by CLSI M100-S17 protocol based method. The class given is functional.
For assay [5], the system named is Escherichia coli. Put plainly: Antibacterial activity against wild type Escherichia coli ATCC 25922 by CLSI M100-S17 protocol based method. It counts as functional.
Assay [6] relates to Escherichia coli. Nature of the assay: Antibacterial activity against fluoroquinolone resistant Escherichia coli SKM18 by CLSI M100-S17 protocol based method. The class given is functional.
Assay [7] relates to Escherichia coli. Nature of the assay: Antibacterial activity against wild type Escherichia coli ATCC 25922 in presence of HSA by CLSI M100-S17 protocol based method. The class given is functional.
The subject of assay [8] is Escherichia coli. Put plainly: Selectivity ratio of MIC for wild type Escherichia coli ATCC 25922 in presence of HSA to MIC for wild type Escherichia coli ATCC 25922. The class given is functional.
Assay [9] deals with Escherichia coli. Put plainly: Antibacterial activity against quinolone resistant Escherichia coli by broth microdilution method. The class given is functional. The procedure, abridged: (§1)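 MICs were determined by CLSI broth methods, except that organisms were grown in brain–heart–infusion medium. The panel comprised wild-type and resistant E. coli and A. baumannii strains, including 12 strains whose details are given by reference.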

For assay [10], the system named is Acinetobacter baumannii. Nature of the assay: Antibacterial activity against aminoglycoside resistant Acinetobacter baumannii by broth microdilution method. It counts as functional. The procedure, abridged: as §1
Assay [11] concerns Acinetobacter baumannii. Nature of the assay: Antibacterial activity against wild type Acinetobacter baumannii by broth microdilution method. The class given is functional. The method, boiled down: as §1
The test system of assay [12] is Escherichia coli. Put plainly: Antibacterial activity against aminoglycoside resistant Escherichia coli by broth microdilution method. The class given is functional. The method, boiled down:
as §1

In assay [13] the test system is Acinetobacter baumannii. Nature of the assay: Antibacterial activity against carbapenem resistant Acinetobacter baumannii by broth microdilution method. It counts as functional. The method, boiled down: as §1
In assay [14] the test system is Escherichia coli. Nature of the assay: Antibacterial activity against beta-lactam resistant Escherichia coli by broth microdilution method. It counts as functional. The procedure, abridged:
as §1

Assay [15] deals with Acinetobacter baumannii. Nature of the assay: Antibacterial activity against beta-lactam resistant Acinetobacter baumannii by broth microdilution method. It counts as functional. The procedure, abridged: as §1
Assay [16] relates to Acinetobacter baumannii. Nature of the assay: Antibacterial activity against multidrug resistant Acinetobacter baumannii by broth microdilution method. The class given is functional. The method, boiled down: as §1
Assay [17] in a line: Inhibition of His tagged Escherichia coli ATCC 25922 DNA gyrase A expressed in Escherichia coli BL21 (DE3) pLysS cells assessed as reduction in enzyme-mediated supercoiling of relaxed plasmid DNA pNO1 after 30 mins in presence of biotinylated TFO1 by fluorescence assay.
The test system of assay [18] is Acinetobacter baumannii. Put plainly: Antibacterial activity against quinolone resistant Acinetobacter baumannii by broth microdilution method. It counts as functional. The procedure, abridged:
as §1

A short description of assay [19]: Inhibition of Escherichia coli DNA topoisomerase 4 assessed as reduction in decatenation activity using kinetoplast concatenated DNA as substrate after 30 mins by picogreen dye based fluorescence assay.
Assay [20] has as its system Escherichia coli. Nature of the assay: Antibacterial activity against wild type Escherichia coli by broth microdilution method. The class given is functional. The method, boiled down:
as §1

Assay [21] has as its system Escherichia coli. Put plainly: Antibacterial activity against multidrug resistant Escherichia coli by broth microdilution method. It counts as functional. The method, boiled down: as §1
[22] abbreviates: Escherichia coli, read-out: MIC.
Setting [23] is: Acinetobacter baumannii, read-out: MIC.

Structures are written as SMILES. Values after ≈ are worked out from the molar mass of the structure shown.

Consider `CCc1c(-c2ccc3c(ccn3C)c2)[nH]c(=O)c(C(=O)O)c1O`, for which the MIC in assay [1] worked out at 6.3 µg/mL (≈ 20.2 µM); in [2], 3.1 µg/mL (≈ 9.93 µM); in [3] it was 0.78 µg/mL (≈ 2.5 µM); in [4], 0.78 µg/mL (≈ 2.5 µM); in assay [5] it was 0.78 µg/mL (≈ 2.5 µM); in [6] it was 3.1 µg/mL (≈ 9.93 µM). The MIC in assay [7] is above 62.5 µg/mL. The Ratio in assay [8] is given as above 40.

`CCNCc1cc2cc(-c3[nH]c(=O)c(C(=O)O)c(O)c3CC)ccc2n1C`: the MIC50 in assay [9] (Escherichia coli) is 1 µg/mL (≈ 2.71 µM); in assay [10] (Acinetobacter baumannii), 2 µg/mL (≈ 5.41 µM); in assay [11] it was 2 µg/mL (≈ 5.41 µM); in [12] (Escherichia coli), 1 µg/mL (≈ 2.71 µM); in assay [13] (Acinetobacter baumannii) it was 2 µg/mL (≈ 5.41 µM); in assay [14] (Escherichia coli), 1 µg/mL (≈ 2.71 µM). The MIC50 in assay [15] (Acinetobacter baumannii) stood at 2 µg/mL (≈ 5.41 µM); in assay [16] (Acinetobacter baumannii), 2 µg/mL (≈ 5.41 µM); in assay [18] (Acinetobacter baumannii), 2 µg/mL (≈ 5.41 µM); in assay [20], 1 µg/mL (≈ 2.71 µM); in assay [21] (Escherichia coli), 1 µg/mL (≈ 2.71 µM). The MIC90 worked out at 4 µg/mL (≈ 10.8 µM) in assay [9] (Escherichia coli); 16 µg/mL (≈ 43.3 µM) in assay [10] (Acinetobacter baumannii); 16 µg/mL (≈ 43.3 µM) in assay [11]; 4 µg/mL (≈ 10.8 µM) in assay [12] (Escherichia coli); 16 µg/mL (≈ 43.3 µM) in [13] (Acinetobacter baumannii); 4 µg/mL (≈ 10.8 µM) in assay [14] (Escherichia coli). The MIC90 turned out to be 16 µg/mL (≈ 43.3 µM) in [15] (Acinetobacter baumannii); 16 µg/mL (≈ 43.3 µM) in [16] (Acinetobacter baumannii); 16 µg/mL (≈ 43.3 µM) in [18] (Acinetobacter baumannii); 4 µg/mL (≈ 10.8 µM) in [20]; 4 µg/mL (≈ 10.8 µM) in [21] (Escherichia coli). Further, the MIC in assay [9] (setting [22]) was 0.25 to 4 µg/mL (≈ 0.677 to 10.8 µM); in [10] (setting [23]), 0.5 to 32 µg/mL (≈ 1.35 to 86.6 µM); in [1], 3.1 µg/mL (≈ 8.39 µM); in assay [2], 0.39 µg/mL (≈ 1.06 µM); in assay [3], 6.3 µg/mL (≈ 17.1 µM); in assay [12] (setting [22]), 0.25 to 4 µg/mL (≈ 0.677 to 10.8 µM). The MIC in assay [13] (setting [23]) is 0.5 to 32 µg/mL (≈ 1.35 to 86.6 µM); in assay [4], 0.78 µg/mL (≈ 2.11 µM); in assay [14] (setting [22]) it was 0.25 to 4 µg/mL (≈ 0.677 to 10.8 µM); in [15] (setting [23]), 0.5 to 32 µg/mL (≈ 1.35 to 86.6 µM); in assay [16] (setting [23]), 0.5 to 32 µg/mL (≈ 1.35 to 86.6 µM); in assay [18] (setting [23]), 0.5 to 32 µg/mL (≈ 1.35 to 86.6 µM). For the same compound, the MIC is 0.39 µg/mL (≈ 1.06 µM) in assay [5], 1.6 µg/mL (≈ 4.33 µM) in [6], 1.6 µg/mL in assay [7] and 0.25 to 4 µg/mL (≈ 0.677 to 10.8 µM) in assay [21] (setting [22]). Also, the IC50 is 0.3 µM in assay [17] and 3.3 µM in assay [19].

Turning to `CCNCc1cc2cc3c(cc2n1C)CCCCc1c-3[nH]c(=O)c(C(=O)O)c1O`, the IC50 in assay [17] was found to be 0.8 µM; in assay [19] it was 15.3 µM. In addition, the MIC amounted to 0.78 µg/mL (≈ 1.97 µM) in [5] and 3.1 µg/mL (≈ 7.84 µM) in assay [6].

On to `CC(C)NCc1cc2cc3c(cc2n1C)OCCc1c-3[nH]c(=O)c(C(=O)O)c1O`, for which the MIC amounted to 1 µg/mL (≈ 2.52 µM) in assay [1]; 1.6 µg/mL (≈ 4.03 µM) in assay [2]; 6.3 µg/mL (≈ 15.9 µM) in assay [3]; 3.9 µg/mL (≈ 9.81 µM) in assay [4]; 0.49 µg/mL (≈ 1.23 µM) in assay [5]; 0.49 µg/mL (≈ 1.23 µM) in assay [6]. Besides, the MIC in assay [7] was found to be 2 µg/mL. In addition, the Ratio in assay [8] is on record as 2 - 4.

In the case of `CCNCc1cc2cc3c(cc2n1C)Cc1c-3[nH]c(=O)c(C(=O)O)c1O`, the IC50 in [17] and in assay [19] was above 11.1 µM each time. Moreover, the MIC in assay [5] and in [6] was above 62.5 µg/mL throughout.

Take `C[C@H]1COc2c(N3CCN(C)CC3)c(F)cc3c(=O)c(C(=O)O)cn1c23.C[C@H]1COc2c(N3CCN(C)CC3)c(F)cc3c(=O)c(C(=O)O)cn1c23.O` [LEVOFLOXACIN]: the MIC fell in the range of 0.015 to 32 µg/mL in [9]; 0.06 to 64 µg/mL in assay [10]; 0.015 to 32 µg/mL in assay [12]; 0.06 to 64 µg/mL in assay [13]; 0.015 to 32 µg/mL in assay [14]; 0.06 to 64 µg/mL in assay [15]. Moreover, the MIC fell in the range of 0.06 to 64 µg/mL in assay [16], 0.06 to 64 µg/mL in assay [18] and 0.015 to 32 µg/mL in [21]. Also, the MIC50 in assay [9] (Escherichia coli) turned out to be 0.06 µg/mL; in assay [10] (Acinetobacter baumannii), 2 µg/mL; in assay [11], 2 µg/mL; in assay [12] (Escherichia coli), 0.06 µg/mL; in assay [13] (Acinetobacter baumannii), 2 µg/mL; in assay [14] (Escherichia coli), 0.06 µg/mL. In addition, the MIC50 in assay [15] (Acinetobacter baumannii) was 2 µg/mL; in assay [16] (Acinetobacter baumannii), 2 µg/mL; in assay [18] (Acinetobacter baumannii) it was 2 µg/mL; in [20] it was 0.06 µg/mL; in assay [21] (Escherichia coli), 0.06 µg/mL. In addition, the MIC90 in assay [9] (Escherichia coli) is 32 µg/mL; in assay [10] (Acinetobacter baumannii), 16 µg/mL; in assay [11] it was 16 µg/mL; in [12] (Escherichia coli) it was 32 µg/mL; in assay [13] (Acinetobacter baumannii), 16 µg/mL; in assay [14] (Escherichia coli), 32 µg/mL. Also, the MIC90 came out at 16 µg/mL in assay [15] (Acinetobacter baumannii); 16 µg/mL in assay [16] (Acinetobacter baumannii); 16 µg/mL in assay [18] (Acinetobacter baumannii); 32 µg/mL in assay [20]; 32 µg/mL in assay [21] (Escherichia coli).

For `CCc1c(-c2ccc3c(c2)cc(C)n3C)[nH]c(=O)c(C(=O)O)c1O`, the MIC was 62.5 µg/mL (≈ 192 µM) in [1], 1.6 µg/mL (≈ 4.9 µM) in assay [5], above 62.5 µg/mL in assay [6] and above 62.5 µg/mL in assay [7]. Moreover, in assay [8], the Ratio was above 40.

Turning to `CNCc1cc2cc3c(cc2n1C)SCCc1c-3[nH]c(=O)c(C(=O)O)c1O`, the MIC in assay [1] was 1.6 µg/mL (≈ 4.15 µM); in assay [2], 1 µg/mL (≈ 2.59 µM); in [3], 7.8 µg/mL (≈ 20.2 µM); in assay [4], 3.9 µg/mL (≈ 10.1 µM); in assay [5] it was 1 µg/mL (≈ 2.59 µM); in assay [6], 0.49 µg/mL (≈ 1.27 µM). In assay [7], the MIC came out at 7.8 µg/mL. Further, the Ratio in assay [8] is 8 - 16.

The record behind these values is ChEMBL document CHEMBL4190388, “Discovery and Optimization of Indolyl-Containing 4-Hydroxy-2-Pyridone Type II DNA Topoisomerase Inhibitors Active against Multidrug Resistant Gram-negative Bacteria” (J Med Chem, 2018).
